Experimental findings from ChEMBL document CHEMBL1156136, “Hypoxia-activated prodrugs: substituent effects on the properties of nitro seco-1,2,9,9a-tetrahydrocyclopropa[c]benz[e]indol-4-one (nitroCBI) prodrugs of DNA minor groove alkylating agents” (J Med Chem, 2009) are described below.

In test [1] the test system is SK-OV-3. Briefly: Cytotoxicity against human SKOV3 cells in oxic condition after 4 hrs by sulforhodamine B assay. Format: functional, cell-based. To be noted: SK-OV-3, 4 h. Put shortly: (§1)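 Log-phase monolayers exposed to drug for 4 h under aerobic (20% O2) or anoxic (<20 ppm O2) conditions, then sulforhodamine B staining 5 days later. IC50 interpolated as concentration lowering cell density to 50% of same-plate controls. HCR = IC50(oxic)/IC50(hypoxic), mean of intraexperiment ratios. A549 P450R line is a stable transfectant with 9-fold higher cytochrome c reduction rate than parent.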
(In general: Sulforhodamine B stains cellular protein and so reports cell mass.)

The test system of test [2] is SK-OV-3. Briefly: Cytotoxicity against human SKOV3 cells in hypoxic condition after 4 hrs by sulforhodamine B assay. Format: functional, cell-based. As to conditions: SK-OV-3, 4 h. Put shortly: as §1
In test [3] the test system is SK-OV-3. As to the kind of experiment: Hypoxic cytotoxicity ratio, IC50 for human SKOV3 cells in oxic condition to IC50 for human SKOV3 cells in hypoxic condition. Format: functional. Put shortly: as §1
The subject of test [4] is HT-29. As to the kind of experiment: Cytotoxicity against human HT-29 cells in oxic condition after 4 hrs by sulforhodamine B assay. Format: functional, cell-based. To be noted: HT-29, 4 h. Summed up: as §1
Test [5] concerns HT-29. As to the kind of experiment: Cytotoxicity against human HT-29 cells in hypoxic condition after 4 hrs by sulforhodamine B assay. Format: functional, cell-based. As to conditions: HT-29, 4 h. Summed up: as §1
Test [6] relates to HT-29. Briefly: Hypoxic cytotoxicity ratio, IC50 for human HT-29 cells in oxic condition to IC50 for human HT-29 cells in hypoxic condition. It is filed as functional. Put shortly: as §1

Bounds are passed on as bounds.

Usually IC50 stands for the concentration at which inhibition is half-maximal. Lower therefore signals inhibition by little substance. Consider `COc1cc2cc(C(=O)N3CC(CCl)c4c3cc([N+](=O)[O-])c3ccccc43)[nH]c2c(OC)c1OC` (stereo unspecified), for which the IC50 was found to be 4200 nM in the test on SK-OV-3 [1], 1.7 nM with SK-OV-3 [2], 3400 nM in the test with HT-29 [4] and 1.6 nM with HT-29 [5]. In addition, the “Ratio IC50” value in the test with SK-OV-3 [3] is reported as 2.8; in the test with HT-29 [6], 2.5.
On to `COc1cc2cc(C(=O)N3CC(CCl)c4c3cc([N+](=O)[O-])c3cccc([N+](=O)[O-])c43)[nH]c2c(OC)c1OC` (stereo unspecified), for which the IC50 with SK-OV-3 [1] was 55000 nM; with SK-OV-3 [2] it was more than 50000 nM; with HT-29 [4], 34000 nM; in the test on HT-29 [5] it was 33000 nM. Besides, the “Ratio IC50” value is listed as less than 1.1 with SK-OV-3 [3] and 1.2 in the test with HT-29 [6].
With `CN(C)CCOc1ccc2[nH]c(C(=O)N3CC(CCl)c4c3cc(N)c3cc(S(C)(=O)=O)ccc43)cc2c1` (stereo unspecified), the IC50 in the test on SK-OV-3 [1] was 14000 nM; in the test with SK-OV-3 [2], 8.2 nM; with HT-29 [4], 11000 nM; in the test on HT-29 [5], 7.3 nM. Further, the “Ratio IC50” value turned out to be 1.7 in the test with SK-OV-3 [3] and 1.6 with HT-29 [6].
On to `CN(C)CCOc1ccc2[nH]c(C(=O)N3CC(CCl)c4c3cc([N+](=O)[O-])c3c(C#N)cccc43)cc2c1` (stereo unspecified), for which the 50% inhibitory concentration (IC50) with SK-OV-3 [1] stood at 170 nM; with SK-OV-3 [2] it was 0.1 nM; with HT-29 [4], 120 nM; in the test with HT-29 [5], 0.1 nM. For the same compound, the “Ratio IC50” value with SK-OV-3 [3] turned out to be 1.7; in the test with HT-29 [6], 1.1.
For `CC(=O)c1cccc2c3c(cc([N+](=O)[O-])c12)N(C(=O)c1cc2cc(OCCN(C)C)ccc2[nH]1)CC3CCl` (stereo unspecified), the IC50 stood at 640 nM in the test on SK-OV-3 [1], 52 nM in the test on SK-OV-3 [2], 200 nM in the test on HT-29 [4] and 35 nM in the test with HT-29 [5]. The “Ratio IC50” value amounted to 12 with SK-OV-3 [3] and 5.2 with HT-29 [6].
In the case of `CN(C)CCOc1ccc2[nH]c(C(=O)N3CC(CCl)c4c3cc([N+](=O)[O-])c3c(C(N)=O)cccc43)cc2c1` (stereo unspecified), the IC50 with SK-OV-3 [1] came to 50000 nM; with SK-OV-3 [2], 3.2 nM; with HT-29 [4], 23000 nM; in the test on HT-29 [5] it was 1.5 nM. The entries for the “Ratio IC50” value with SK-OV-3 [3] and with HT-29 [6] were 18 and 43, respectively.
As for `CN(C)CCOc1ccc2[nH]c(C(=O)N3CC(CCl)c4c3cc(N)c3cc(S(N)(=O)=O)ccc43)cc2c1` (stereo unspecified), the half-maximal inhibitory concentration (IC50) in the test on SK-OV-3 [1] amounted to 23000 nM; with SK-OV-3 [2], 16 nM; with HT-29 [4], 35000 nM; in the test with HT-29 [5], 23 nM. The entries for the “Ratio IC50” value in the test with SK-OV-3 [3] and in the test with HT-29 [6] were 1.4 and 1.8, respectively.
Consider `COC(=O)c1ccc2c3c(cc([N+](=O)[O-])c2c1)N(C(=O)c1cc2cc(OC)c(OC)c(OC)c2[nH]1)CC3CCl` (stereo unspecified), for which the IC50 worked out at 1100 nM with SK-OV-3 [1], 0.51 nM with SK-OV-3 [2], 1900 nM with HT-29 [4] and 0.81 nM in the test with HT-29 [5]. For the same compound, the “Ratio IC50” value with SK-OV-3 [3] is on record as 4; in the test on HT-29 [6] it was 3.2.
Consider `COc1cc2cc(C(=O)N3CC(CCl)c4c3cc([N+](=O)[O-])c3ccc(S(C)(=O)=O)cc43)[nH]c2c(OC)c1OC` (stereo unspecified), for which the IC50 in the test with SK-OV-3 [1] was 11000 nM; with SK-OV-3 [2], 3.9 nM; in the test on HT-29 [4], 14000 nM; with HT-29 [5], 7.2 nM. The “Ratio IC50” value turned out to be 4.2 in the test on SK-OV-3 [3] and 2.5 in the test on HT-29 [6].
On to `COc1cc2cc(C(=O)N3CC(CCl)c4c3cc(N)c3cc(S(C)(=O)=O)ccc43)[nH]c2c(OC)c1OC` (stereo unspecified), for which the IC50 was determined as 32000 nM in the test with SK-OV-3 [1], 25 nM in the test with SK-OV-3 [2], 32000 nM in the test on HT-29 [4] and 36 nM in the test on HT-29 [5]. Further, the entries for the “Ratio IC50” value in the test on SK-OV-3 [3] and in the test on HT-29 [6] were 1.2 and 0.86, respectively.
In the case of `COc1cc2cc(C(=O)N3CC(CCl)c4c3cc([N+](=O)[O-])c3cc(S(C)(=O)=O)ccc43)[nH]c2c(OC)c1OC` (stereo unspecified), the IC50 in the test with SK-OV-3 [1] was 17000 nM; with SK-OV-3 [2] it was 9.3 nM; in the test with HT-29 [4] it was 14000 nM; in the test with HT-29 [5], 7.2 nM. The “Ratio IC50” value in the test with SK-OV-3 [3] worked out at 1.9; in the test on HT-29 [6], 2.
`CN(C)CCOc1ccc2[nH]c(C(=O)N3CC(CCl)c4c3cc(N)c3ccc(S(C)(=O)=O)cc43)cc2c1` (stereo unspecified): the concentration for half-maximal inhibition (IC50) in the test with SK-OV-3 [1] stood at 18000 nM; with SK-OV-3 [2], 12 nM; with HT-29 [4], 29000 nM; with HT-29 [5], 16 nM. Besides, the “Ratio IC50” value came out at 1.5 in the test with SK-OV-3 [3] and 1.9 with HT-29 [6].
For `CN(C)CCOc1ccc2[nH]c(C(=O)N3CC(CCl)c4c3cc([N+](=O)[O-])c3cc([N+](=O)[O-])ccc43)cc2c1` (stereo unspecified), the IC50 is 1100 nM with SK-OV-3 [1], 0.12 nM with SK-OV-3 [2], 890 nM in the test with HT-29 [4] and 0.093 nM with HT-29 [5]. Further, the “Ratio IC50” value in the test with SK-OV-3 [3] was 9.3; in the test on HT-29 [6] it was 9.6.
For the compound `COc1cc2cc(C(=O)N3CC(CCl)c4c3cc([N+](=O)[O-])c3cc(C#N)ccc43)[nH]c2c(OC)c1OC` (stereo unspecified), the half-inhibitory concentration (IC50) was 6400 nM in the test with SK-OV-3 [1], 1000 nM in the test with SK-OV-3 [2], 5300 nM in the test on HT-29 [4] and 2400 nM in the test on HT-29 [5]. Besides, the entries for the “Ratio IC50” value in the test with SK-OV-3 [3] and in the test on HT-29 [6] were 13 and 2.5, respectively.
As for `COc1cc2cc(C(=O)N3CC(CCl)c4c3cc(N)c3ccc(S(C)(=O)=O)cc43)[nH]c2c(OC)c1OC` (stereo unspecified), the half-maximal inhibitory concentration (IC50) with SK-OV-3 [1] came out at 19000 nM; in the test with SK-OV-3 [2], 14 nM; in the test on HT-29 [4], 25000 nM; in the test with HT-29 [5], 28 nM. For the same compound, the “Ratio IC50” value was found to be 1.4 in the test on SK-OV-3 [3] and 1 in the test on HT-29 [6].
For the compound `CN(C)CCOc1ccc2[nH]c(C(=O)N3CC(CCl)c4c3cc(N)c3cc(C#N)ccc43)cc2c1` (stereo unspecified), the 50% inhibitory concentration (IC50) is 13000 nM in the test with SK-OV-3 [1], 12 nM in the test on SK-OV-3 [2], 17000 nM with HT-29 [4] and 8.6 nM in the test on HT-29 [5]. The “Ratio IC50” value stood at 1.1 in the test on SK-OV-3 [3] and 2 in the test with HT-29 [6].
